From ChEMBL document CHEMBL1158182, “Antifungal activity of chalcones: a mechanistic study using various yeast strains” (Eur J Med Chem, 2008)

How the values were obtained:
Assay type in all cases: functional
Ogataea angusta [1] = experiment: Antifungal activity against Hansenula polymorpha M4 with met4 genotype by agar dilution method
Summary of the method: (§1)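 H. polymorpha strains were tested by agar dilution on rich YPD agar at 37 °C. Compound stocks in 96% EtOH were mixed into the medium to give […]. Cells were suspended in water, serially diluted to 10^9, 10^7, 10^5 and 10^3 cells/ml, and applied to the agar with a metal replicator. MIC was read from growth.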

Ogataea angusta [2] = experiment: Antifungal activity against Hansenula polymorpha D22 with arg1/arg1 ade1/ADE1 leu2/leu2 URA3/ura3 CYS1/cys1 genotype by agar dilution method; summary of the method: as §1
Ogataea angusta [3] = experiment: Antifungal activity against Hansenula polymorpha AU05 with ade3 ura3 genotype by agar dilution method; summary of the method: as §1
Saccharomyces cerevisiae [4] = experiment: Antifungal activity against haploid Saccharomyces cerevisiae FY4 by agar dilution method
Summary of the method: (§2)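 S. cerevisiae and K. lactis strains were tested by agar dilution on rich YPD agar at 30 °C. Compound stocks in 96% EtOH were added to the medium to give […]. Cells were suspended in water, serially diluted to 10^9–10^3 cells/ml, and plated with a metal replicator. MIC was read from growth.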

Ogataea angusta [5] = experiment: Antifungal activity against Hansenula polymorpha 2a with arg1 leu2 ura3 cys1 genotype by agar dilution method; summary of the method: as §1
Ogataea angusta [6] = experiment: Antifungal activity against Hansenula polymorpha M2 with met2 genotype by agar dilution method; summary of the method: as §1
Ogataea angusta [7] = experiment: Antifungal activity against Hansenula polymorpha CD1 with ade1 leu2 cds1 genotype by agar dilution method; summary of the method: as §1
Ogataea angusta [8] = experiment: Antifungal activity against Hansenula polymorpha R3 with rgh3 genotype by agar dilution method; summary of the method: as §1
Kluyveromyces lactis [9] = experiment: Antifungal activity against Kluyveromyces lactis 2-18B with MATalpha metA1 ura3 leu2 genotype by agar dilution method; summary of the method: as §2
Saccharomyces cerevisiae [10] = experiment: Antifungal activity against haploid Saccharomyces cerevisiae 2180 by agar dilution method; summary of the method: as §2
Ogataea angusta [11] = experiment: Antifungal activity against Hansenula polymorpha 2b with arg1 ade1 leu2 genotype by agar dilution method; summary of the method: as §1
Kluyveromyces lactis [12] = experiment: Antifungal activity against Kluyveromyces lactis 1-6A with MATalpha uraA lys arg genotype by agar dilution method; summary of the method: as §2
Ogataea angusta [13] = experiment: Antifungal activity against Hansenula polymorpha AS1 with arg1 gsh2delta genotype by agar dilution method; summary of the method: as §1
Ogataea angusta [14] = experiment: Antifungal activity against Hansenula polymorpha MC1 with met2 cys1 genotype by agar dilution method; summary of the method: as §1
Saccharomyces cerevisiae [15] = experiment: Antifungal activity against diploid Saccharomyces cerevisiae 29a by agar dilution method; summary of the method: as §2
Kluyveromyces lactis [16] = experiment: Antifungal activity against Kluyveromyces lactis 2-19B with MATalpha ura lys arg genotype by agar dilution method; summary of the method: as §2
Saccharomyces cerevisiae [17] = experiment: Antifungal activity against haploid Saccharomyces cerevisiae Sigma 1278b by agar dilution method; summary of the method: as §2
Saccharomyces cerevisiae [18] = experiment: Antifungal activity against haploid Saccharomyces cerevisiae 1169 by agar dilution method; summary of the method: as §2
Saccharomyces cerevisiae [19] = experiment: Antifungal activity against haploid Saccharomyces cerevisiae YSH1171 by agar dilution method; summary of the method: as §2
Saccharomyces cerevisiae [20] = experiment: Antifungal activity against haploid Saccharomyces cerevisiae 1S by agar dilution method; summary of the method: as §2
Ogataea angusta [21] = experiment: Antifungal activity against Hansenula polymorpha CRD2 with leu2 CDR2 genotype by agar dilution method; summary of the method: as §1
Saccharomyces cerevisiae [22] = experiment: Antifungal activity against haploid Saccharomyces cerevisiae YSH1170 by agar dilution method; summary of the method: as §2
Saccharomyces cerevisiae [23] = experiment: Antifungal activity against diploid Saccharomyces cerevisiae 1a by agar dilution method; summary of the method: as §2
Ogataea angusta [24] = experiment: Antifungal activity against Hansenula polymorpha CD3 with ade1 leu2 cds3 genotype by agar dilution method; summary of the method: as §1
Ogataea angusta [25] = experiment: Antifungal activity against Hansenula polymorpha CD2 with ade1 leu2 cds2 genotype by agar dilution method; summary of the method: as §1
Ogataea angusta [26] = experiment: Antifungal activity against Hansenula polymorpha WT2 with ade1 met6 genotype by agar dilution method; summary of the method: as §1
Saccharomyces cerevisiae [27] = experiment: Antifungal activity against haploid Saccharomyces cerevisiae 10560-6B by agar dilution method; summary of the method: as §2
Ogataea angusta [28] = experiment: Antifungal activity against Hansenula polymorpha WT1 with ade1 ura3 genotype by agar dilution method; summary of the method: as §1

Measured: MIC

O=C(/C=C/c1ccccc1)c1ccc(Cl)cc1
> 40 µg/mL: all assays above

COc1cccc(/C=C/C(=O)c2ccc(Cl)cc2)c1
> 40 µg/mL: all assays above

CC(=O)Nc1ccc(/C=C/C(=O)c2ccc(Cl)cc2)cc1
> 40 µg/mL: all assays above

O=C(/C=C/c1ccc(O)c(O)c1)c1ccccc1
> 40 µg/mL: all assays above

COc1cc(/C=C/C(=O)c2ccc(Cl)cc2)ccc1O
> 40 µg/mL: all assays above
